HSP90 refold inh = blocks HSP90-mediated luciferase refolding in reticulocyte lysate; inhibition, % at 5.6 µM; Rabbit reticulocyte lysate, luciferase refolding luminescence, 3 h; AID 1789; 290,000 tested, 0.91% active;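 active means inhibition above the screen-wide mean plus 3 SD, computed separately per campaign, cut at about 16% in these data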;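 further: 0% = DMSO wells and 100% = 60 µM geldanamycin wells; inhibitors lower the luminescence because luciferase stays unfolded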
SENP7 inh = SENP7 protease inhibition; inhibition, % at 5 µM; Q9BQF6; AID 434973; recombinant SENP7, Z-RLRGG-aminoluciferin luminescence, 40 min; 330,000 tested, 1.5% active;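 active means inhibition above about 50% at the single test dose, limit read from the data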;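 further: plate controls were DMSO with enzyme for no effect and no enzyme buffer wells for full effect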
SENP6 block = SENP6 protease inhibition | Q9GZR1 | Recombinant SENP6 catalytic domain, aminoluciferin luminescence | inhibition, % at 10 µM | 330,000 tested, 1.8% active;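 active means inhibition above about 50% at the single tested dose, limit read from the data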;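 further: plate controls were DMSO wells with enzyme for no effect and DMSO wells lacking enzyme for full effect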
SENP1 inh = blocks the human SENP1 SUMO protease catalytic domain. Q9P0U3. recombinant SENP1 catalytic domain, CyPet-SUMO1-YPet FRET cleavage. inhibition, % at 10 µM. 360,000 tested, 0.21% active. AID 624204;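 active means inhibition at least 30% at 10 µM, raw YFP signal under a set limit, fluorescence ratio 0.5 to 1.5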;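 further: 0% = enzyme with DMSO and 100% = no enzyme wells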
Target sequence (Q9P0U3 419-644 limits assumed): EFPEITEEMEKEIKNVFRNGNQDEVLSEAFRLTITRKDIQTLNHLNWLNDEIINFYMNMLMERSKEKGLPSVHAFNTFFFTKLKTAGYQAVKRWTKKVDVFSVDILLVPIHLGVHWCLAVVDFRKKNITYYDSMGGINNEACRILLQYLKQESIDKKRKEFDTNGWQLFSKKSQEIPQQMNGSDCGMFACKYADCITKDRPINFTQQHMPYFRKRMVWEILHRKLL
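System: Recombinant human SENP1 catalytic domain, His6-tagged | Incubation: Enzyme reaction for 50 min at room temperature, dark | Medium: Tris pH 8 with BME, BSA, NP40 and catalase | Also added: 25 nM SUMO1 FRET substrate | Compound: 10 µM single point, 0.5% DMSO | Measured by: FRET fluorescence in CFP and YFP emission channels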
SENP8 block-1 = inhibitors of human SENP8 protease; recombinant SENP8, Nedd8 substrate fluorescence; inhibition, % at 20 µM; 360,000 tested, 0.64% active; in the data active means inhibition mostly above about 40%, no sharp cut-off; inactive means mostly below about 27%
Target sequence (Q96LD8 whole entry, looked up): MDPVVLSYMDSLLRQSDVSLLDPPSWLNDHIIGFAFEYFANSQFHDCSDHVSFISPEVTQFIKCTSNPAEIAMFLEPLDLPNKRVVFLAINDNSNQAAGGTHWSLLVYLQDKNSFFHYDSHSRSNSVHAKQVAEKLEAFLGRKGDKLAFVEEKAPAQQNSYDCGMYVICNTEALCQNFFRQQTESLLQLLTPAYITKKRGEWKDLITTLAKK
SENP8 block-2 = blocks the human protease SENP8; Q96LD8; purified SENP8, Z-RLRGG-aminoluciferin cleavage, luminescence; inhibition, % at 10 µM; AID 2540; 330,000 tested, 1.2% active; in the data active means inhibition above about 50%
HSP90 inh confirm = confirmation of HSP90 inhibitors | shares compounds with HSP90 refold inh | rabbit reticulocyte lysate, luciferase refolding luminescence, 3 h | inhibition, % at 5.9 µM | 2,300 tested, 64% active | AID 1846; in the data active means inhibition above about 18%;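 further: 0% = vehicle wells and 100% = reference inhibitor wells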
luciferase ctr = firefly luciferase inhibition, HSP90 counter-screen; shares compounds with HSP90 refold inh; purified native firefly luciferase, luminescence; inhibition, % at 5.9 µM; 2,300 tested, 48% active;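 active means inhibition above the mean inhibition of all tested sample wells plus 3 SD, cut at about 10% in these data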;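 further: 0% = DMSO with luciferase and 100% = wells lacking luciferase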
SENP8 confirm = confirmation of human SENP8 protease inhibitors | 6,200 tested, 40% active | AID 488912 | inhibition, % at 12.5 µM | Recombinant SENP8, Z-RLRGG-aminoluciferin luminescence, 60 min | shares compounds with SENP7 inh;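 active means mean inhibition across replicates above about 50%, limit read from the data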
SENP6 conf = confirmation of human SENP6 protease inhibitors; shares compounds with SENP7 inh; recombinant SENP6, Z-RLRGG-aminoluciferin luminescence; inhibition, % at 12.5 µM; 6,200 tested, 58% active; AID 488915
SENP7 confirm = confirmation of human SENP7 protease inhibitors | recombinant SENP7, Z-RLRGG-aminoluciferin luminescence, 40 min | 6,200 tested, 69% active | shares compounds with SENP7 inh | inhibition, % at 12.5 µM
Casp3 SENP sel = inhibits human caspase-3 in SENP selectivity test; inhibition, % at 12.5 µM; 6,200 tested, 60% active; shares compounds with SENP7 inh; purified caspase-3, Z-DEVD-aminoluciferin luminescence, 60 min; AID 488918;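 active means mean inhibition above about 50%, limit read from the data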;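 further: plate controls were enzyme with DMSO for no effect and wells without caspase-3 for full effect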
Target sequence (P42574 28-227 limits assumed): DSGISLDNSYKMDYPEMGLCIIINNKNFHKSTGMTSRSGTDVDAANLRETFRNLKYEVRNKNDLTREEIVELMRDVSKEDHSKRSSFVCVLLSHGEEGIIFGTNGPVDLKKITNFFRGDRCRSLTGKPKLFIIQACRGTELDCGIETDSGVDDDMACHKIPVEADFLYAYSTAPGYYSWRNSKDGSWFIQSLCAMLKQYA
Luc interf = interferes with luciferase luminescence in SENP counter-screen | inhibition, % at 12.5 µM | 6,200 tested, 39% active | shares compounds with SENP7 inh | Pre-incubated SENP8/Z-RLRGG-aminoluciferin, luciferase luminescence interference;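 active means mean inhibition above about 50% when retested at one dose, limit read from the data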;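 further: plate controls were DMSO wells with completed reaction for no effect and substrate without enzyme for full effect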
Starred values were filed as active, the others as inactive; i = inactive; nt = no result shown. An excerpt weighted towards active compounds, which were near 2.9% of everything screened.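 How the source made its calls, unless noted: active means mean inhibition above about 50% in the one-dose retest (limit read from the data); inactive means the rest.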

SMILES	HSP90 refold inh	SENP7 inh	SENP6 block	SENP1 inh	SENP8 block-1	SENP8 block-2	HSP90 inh confirm	luciferase ctr	SENP8 confirm	SENP6 conf	SENP7 confirm	Casp3 SENP sel	Luc interf
CC(=O)OC[C@@H]1CN(Cc2ccccc2)C[C@H](n2cnc3c(N4CCN(c5ccccc5)CC4)ncnc32)O1	nt	nt	nt	-3	8	nt	nt	nt	nt	nt	nt	nt	nt
O=C1/C(=C/c2cccnc2)Sc2ccccc21	3	-6	16	5	-5	-6	nt	nt	nt	nt	nt	nt	nt
O=C(NC12CC3CC(CC(C3)C1)C2)N(Cc1ccccc1)Cc1ccncc1	-3	2	-6	-1	22	1	nt	nt	nt	nt	nt	nt	nt
Cc1ccc2nc(NC(=O)c3ccccn3)sc2c1	61*	96*	96*	2	-55	95*	94*	88*	58*	81*	93*	84*	11
c1ccc(N2CCN(c3nc4cc5c(cc4s3)OCO5)CC2)cc1	1	-4	-2	-26	-2	-2	nt	nt	nt	nt	nt	nt	nt
Cc1ccc(NC(=O)c2cnn(-c3ccccc3)c2C)cc1C	44*	90*	85*	-1	16	77*	64*	59*	5	86*	97*	80*	40
COCCNc1c(-c2ccc(O)cc2)nc2ccc(Cl)cn12	-1	3	-15	-11	-486	-7	nt	nt	nt	nt	nt	nt	nt
COc1cc(C)nc(-c2csc(C)n2)n1	-1	8	-10	-2	6	6	nt	nt	nt	nt	nt	nt	nt
O=C(CSC(=S)N1CCCCC1)c1ccccc1	54*	74*	74*	0	14	63*	73*	64*	-5	63*	90*	73*	67*
Cc1cc(-c2cc(C)c(N)cc2C)c(C)cc1N	nt	nt	nt	4	8	nt	nt	nt	nt	nt	nt	nt	nt
COc1ccc(/C=C/c2nc3ccccc3c(=O)o2)cc1	79*	78*	90*	0	-329	84*	87*	14*	71*	71*	83*	63*	65*
Cc1cc(C)n(-c2ccc(C(=O)N3CCN(c4ccccn4)CC3)cc2)n1	nt	-6	-17	2	-3	-6	nt	nt	nt	nt	nt	nt	nt
Cc1ccc(-c2nnc(Nc3ccccc3)o2)cc1	36*	4	97*	2	-90	95*	81*	71*	-2	93*	75*	87*	37
N#CC(c1ccccc1)c1ccc2c(C(F)(F)F)cc(C(F)(F)F)nc2n1 (stereo not given)	3	-7	-3	-13	32	-9	nt	nt	nt	nt	nt	nt	nt
CCCCCCN1C=CC(=C2C(=O)c3ccccc3C2=O)C=C1	48*	76*	87*	48*	17	85*	84*	78*	2	2	-4	-5	-2
O=C(NC1CCCCC1)c1sc(=S)n2c1[nH]c(=O)c1ccccc12	9	-13	15	0	35	29	nt	nt	nt	nt	nt	nt	nt
O=C(O)c1cc(N/N=C/c2ccncc2)ccc1Cl	25*	41	60*	0	-208	37	62*	10*	58*	54*	85*	25	72*
N/C(=N\OC(=O)/C=C/c1ccccc1Cl)c1ccccn1	28*	89*	95*	-1	-12	86*	55*	57*	91*	90*	100*	85*	88*
CSc1ccc(/C=N/Nc2ccc(Cl)c(C(=O)O)c2)cc1	33*	-4	76*	0	-69	77*	80*	54*	-28	91*	100*	25	92*
Cc1c(OCc2ccc(C(=O)O)o2)ccc2c3c(c(=O)oc12)CCC3	50*	8	82*	-32	-153	74*	63*	13*	10	84*	84*	17	57*
O=C(Nc1ccccc1)C1=C[C@H](C2CCCCC2)C[C@H](OCCCCO)O1	nt	-14	1	-1	0	-10	nt	nt	nt	nt	nt	nt	nt
COc1ccc(/C(N)=N/OC(=O)C2CCCCC2)cc1OC	-4	50	41	5	-1	6	nt	nt	nt	nt	nt	nt	nt
COc1ccc(NC(=O)c2ccccn2)cc1	35*	91*	94*	-1	0	81*	64*	47*	85*	86*	98*	95*	85*
CN(C)c1ccc(-c2nc3cc(N)ccc3o2)cc1	30*	95*	93*	-42	-449	91*	55*	51*	85*	94*	100*	91*	79*
CC(=O)N(/N=C1\Sc2ccccc2C1=O)c1cccc(C)c1	40*	93*	92*	-13	-13	94*	76*	-25	-6	84*	58*	11	16
SMILES	HSP90 refold inh	SENP7 inh	SENP6 block	SENP1 inh	SENP8 block-1	SENP8 block-2	HSP90 inh confirm	luciferase ctr	SENP8 confirm	SENP6 conf	SENP7 confirm	Casp3 SENP sel	Luc interf
C(=C\c1nc2ccccc2[nH]1)/c1ccccc1	31*	100*	94*	-1	-261	97*	54*	48*	98*	99*	103*	98*	92*
COCCn1c(C)cc(C(=O)CSc2nc3ccccc3s2)c1C	28*	-8	54*	0	2	21	67*	68*	55*	47	80*	43	26
CN(C)c1ccc(N=Nc2cccc(F)c2)cc1	39*	95*	94*	5	31	87*	47*	41*	6	73*	56*	59*	64*
COc1cccc(/C=N/Nc2ncnc(N)c2[N+](=O)[O-])c1OC	27*	72*	68*	2	20	17	80*	62*	38	46	64*	77*	21
COc1ccc2nc(NC(=O)c3ccccc3F)sc2c1	18*	93*	87*	0	-96	83*	38*	31*	75*	85*	98*	87*	29
CNc1ccc(/C=C\CCCO)cn1	nt	nt	nt	-2	i	nt	nt	nt	nt	nt	nt	nt	nt

Screening results from PubChem.
